Active and inactive are the calls of the source. No cut-off for these calls is given here.
Tests used:
[1] = target: T1, Fibroblast growth factor receptor 1 (Homo sapiens, UniProt P11362); experiment: Inhibition of FGFR1 using poly(Glu-Tyr)4:1 as substrate after 60 mins by ELISA
Target sequence in this assay (P11362 whole entry): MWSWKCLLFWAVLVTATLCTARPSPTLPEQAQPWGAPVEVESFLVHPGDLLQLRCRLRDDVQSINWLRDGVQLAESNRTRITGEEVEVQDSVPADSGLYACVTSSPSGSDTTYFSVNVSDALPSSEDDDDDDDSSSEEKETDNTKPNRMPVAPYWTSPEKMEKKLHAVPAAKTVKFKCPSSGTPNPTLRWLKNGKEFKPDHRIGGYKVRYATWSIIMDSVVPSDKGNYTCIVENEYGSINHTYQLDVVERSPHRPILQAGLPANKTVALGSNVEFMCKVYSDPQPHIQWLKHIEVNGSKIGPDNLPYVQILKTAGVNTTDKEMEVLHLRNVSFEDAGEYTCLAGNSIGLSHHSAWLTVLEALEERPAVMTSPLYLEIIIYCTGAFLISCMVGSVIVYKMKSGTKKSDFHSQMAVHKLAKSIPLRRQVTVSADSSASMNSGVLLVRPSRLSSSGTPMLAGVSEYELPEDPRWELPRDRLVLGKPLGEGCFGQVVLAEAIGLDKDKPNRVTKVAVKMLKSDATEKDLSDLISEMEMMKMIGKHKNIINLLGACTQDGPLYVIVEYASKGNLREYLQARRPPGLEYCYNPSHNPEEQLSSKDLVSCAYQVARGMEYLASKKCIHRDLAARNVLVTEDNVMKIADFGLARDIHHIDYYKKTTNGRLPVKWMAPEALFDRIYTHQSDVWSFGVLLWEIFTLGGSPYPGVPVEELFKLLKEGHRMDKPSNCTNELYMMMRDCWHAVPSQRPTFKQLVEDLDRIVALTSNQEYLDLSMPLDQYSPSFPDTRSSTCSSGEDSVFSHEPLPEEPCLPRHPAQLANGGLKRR

WI-38 = experiment: Antiproliferative activity against human WI38 cells expressing FGFR after 72 hrs by SRB assay; format: cell-based; settings: WI-38, 72 h
Outline: (§1)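 Cells seeded and grown 24 h, then exposed to increasing compound concentrations for 72 h without medium change. Fixed with cold 10% TCA 1 h at 4 °C, stained 15 min with 4 mg/mL SRB in 1% acetic acid, rinsed, dye dissolved in 10 mM Tris base, A515 read. Inhibition = (1 − A515treated/A515control)×100; IC50 by Logit method from at least three independent tests.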

BXPC-3 = experiment: Antiproliferative activity against human BxPC3 cells expressing FGFR after 72 hrs by SRB assay; format: functional, cell-based; settings: BXPC-3, 72 h; outline: as §1
T-24 = experiment: Antiproliferative activity against human T24 cells expressing FGFR after 72 hrs by SRB assay; format: functional, cell-based; settings: T-24, 72 h; outline: as §1
Calf thymus DNA = experiment: Binding affinity to calf thymus DNA at 20 uM by circular dichroism assay; format: nucleic-acid assay; settings: Bos taurus
[2] = target: T1, Fibroblast growth factor receptor 1; experiment: Inhibition of b-FGF-induced FGFR1 phosphorylation in human BxPC3 cells after 12 hrs by Western blot analysis; format: cell-based; settings: BXPC-3
Outline: (§2)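 BxPC3 cells plated at 3 × 10^5 per well, serum-starved 24 h, then treated 12 h with compound (1.25, 2.5, 5, 10 μM). Whole-cell lysates run on 10% SDS-PAGE and immunoblotted for phospho-FGFR1 (Tyr653/654), phospho-Erk1/2 (T202/Y204), phospho-Akt and totals, with GAPDH loading control.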
Target sequence in this assay (P11362 22-822 limits assumed): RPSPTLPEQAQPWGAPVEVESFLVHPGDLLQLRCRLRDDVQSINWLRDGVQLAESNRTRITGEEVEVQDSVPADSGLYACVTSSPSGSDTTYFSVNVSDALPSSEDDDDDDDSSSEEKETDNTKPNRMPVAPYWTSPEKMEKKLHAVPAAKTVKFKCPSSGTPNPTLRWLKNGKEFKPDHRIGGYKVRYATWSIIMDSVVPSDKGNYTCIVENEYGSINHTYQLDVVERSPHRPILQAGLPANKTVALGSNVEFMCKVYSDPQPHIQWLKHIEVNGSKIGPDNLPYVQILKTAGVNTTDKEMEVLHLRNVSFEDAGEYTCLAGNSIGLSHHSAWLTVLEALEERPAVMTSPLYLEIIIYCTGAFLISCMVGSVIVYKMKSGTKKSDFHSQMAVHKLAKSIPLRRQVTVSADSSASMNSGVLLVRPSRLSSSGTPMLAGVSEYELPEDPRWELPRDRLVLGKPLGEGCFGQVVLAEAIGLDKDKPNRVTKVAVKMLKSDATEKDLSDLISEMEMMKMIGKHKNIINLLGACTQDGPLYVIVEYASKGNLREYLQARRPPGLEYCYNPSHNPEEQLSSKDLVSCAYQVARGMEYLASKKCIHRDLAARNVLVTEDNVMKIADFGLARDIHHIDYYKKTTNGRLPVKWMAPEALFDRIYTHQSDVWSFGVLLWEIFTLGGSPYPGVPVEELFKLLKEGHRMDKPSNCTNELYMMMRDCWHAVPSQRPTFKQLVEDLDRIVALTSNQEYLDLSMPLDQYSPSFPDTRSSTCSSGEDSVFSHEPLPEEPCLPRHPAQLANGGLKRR

[3] = target: T1, Fibroblast growth factor receptor 1; experiment: Inhibition of b-FGF-induced FGFR1 phosphorylation in human BxPC3 cells at 10 uM after 12 hrs by Western blot analysis relative to control; format: cell-based; settings: BXPC-3; outline: as §2
Target sequence in this assay (P11362 22-822 limits assumed): as above

[4] = target: T1, Fibroblast growth factor receptor 1; experiment: Inhibition of b-FGF-induced FGFR1 phosphorylation in human BxPC3 cells at 1.25 uM after 12 hrs by Western blot analysis; format: cell-based; settings: BXPC-3; outline: as §2
Target sequence in this assay (P11362 22-822 limits assumed): as above

[5] = target: T1, Fibroblast growth factor receptor 1; experiment: Inhibition of FGFR1 in human BxPC3 cells assessed as reduction of Erk1/2 phosphorylation at 10 uM after 12 hrs by Western blot analysis; format: cell-based; settings: BXPC-3; outline: as §2
Target sequence in this assay (P11362 22-822 limits assumed): as above

[6] = target: T1, Fibroblast growth factor receptor 1; experiment: Inhibition of FGFR1 in human BxPC3 cells assessed as reduction of Akt phosphorylation at 10 uM after 12 hrs by Western blot analysis; format: cell-based; settings: BXPC-3; outline: as §2
Target sequence in this assay (P11362 22-822 limits assumed): as above

Compound	IC50 [1]	IC50 (WI-38)	IC50 (BXPC-3)	IC50 (T-24)	other results
CCOC(=O)C1=C2C(=NC1=O)c1cccc3c(SC(C)C)ccc2c13	> 10 µM	–	–	–	–
CC(Sc1ccc2c3c(cccc13)C1=NC(=O)C(C#N)=C12)C1(C)CSCO1 (centres undefined)	3.6 µM	–	–	–	–
O=C(COC(=O)C1=C2C(=NC1=O)c1cccc3cccc2c13)OCC(F)(F)C(F)(F)F	0.077 µM	48.3 µM	23.3 µM	19 µM	–
C=CCOC(=O)C1=C2C(=NC1=O)c1cccc3c(SCC=C)ccc2c13	0.216 µM	19.7 µM	2.5 µM	6.6 µM	–
C=CCSc1ccc2c3c(cccc13)C1=NC(=O)C(C(=O)OCC(=O)OCC(F)(F)C(F)(F)F)=C12	0.424 µM	45.6 µM	38.5 µM	86.4 µM	–
CCCSC(=O)COC(=O)C1=C2C(=NC1=O)c1cccc3c(SCCC)ccc2c13	> 10 µM	> 100 µM	56.3 µM	79.1 µM	–
CC(C)Sc1ccc2c3c(cccc13)C1=NC(=O)C(C#N)=C12	> 10 µM	–	–	–	–
CCCSc1ccc2c3c(cccc13)C1=NC(=O)C(C(=O)OCC)=C12	> 10 µM	9.6 µM	5.8 µM	1.7 µM	Activity (Calf thymus DNA): Active
C=CCSc1ccc2c3c(cccc13)C1=NC(=O)C(C(=O)OCC)=C12	0.485 µM	4.6 µM	2.5 µM	0.7 µM	inhibition [2]: Dose-dependent effect; inhibition [3]: Active; inhibition [4]: Active; inhibition [5]: Active; inhibition [6]: inactive
CCCSC(=O)COC(=O)C1=C2C(=NC1=O)c1cccc3cccc2c13	0.065 µM	25.2 µM	10.1 µM	10.5 µM	–
CC1OCCC1Sc1ccc2c3c(cccc13)C1=NC(=O)C(C#N)=C12 (centres undefined)	> 10 µM	–	–	–	–
C=CCSc1ccc2c3c(cccc13)C1=NC(=O)C(C(=O)OCC(=O)SCCC)=C12	0.577 µM	> 100 µM	13.7 µM	71.8 µM	–
CCCSc1ccc2c3c(cccc13)C1=NC(=O)C(C#N)=C12	> 10 µM	–	–	–	–
N#CC1=C2C(=NC1=O)c1cccc3c(SCCO)ccc2c13	> 10 µM	–	–	–	–
